Data published in ChEMBL document CHEMBL1134719, “Design, synthesis and stability of N-acyloxymethyl- and N-aminocarbonyloxymethyl-2-azetidinones as human leukocyte elastase inhibitors” (Bioorg Med Chem Lett, 2001).
Calls of active or inactive are those of the source. The calls are words filed in the database; no cut-off is given here.

Key:
[1] = Half-life in pH 7.4 phosphate buffer at 37 degree C; format: ADME
[2] = target: T1, Chymotrypsin-like elastase family member 2A (Sus scrofa) (UniProt P08419); assay: Second-order rate constant for the inhibition of PPE (pancreatic porcine elastase); NI=no inhibition
T1 sequence (whole entry): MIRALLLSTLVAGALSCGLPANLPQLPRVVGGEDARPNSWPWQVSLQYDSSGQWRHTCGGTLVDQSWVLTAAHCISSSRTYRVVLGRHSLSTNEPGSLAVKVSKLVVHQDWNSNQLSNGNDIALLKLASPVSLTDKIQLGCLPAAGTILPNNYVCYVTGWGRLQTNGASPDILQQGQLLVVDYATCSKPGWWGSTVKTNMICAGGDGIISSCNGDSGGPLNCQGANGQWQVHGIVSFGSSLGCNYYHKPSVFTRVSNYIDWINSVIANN
Method in brief: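 Porcine pancreatic elastase was assayed at 25 °C with an inhibitor-to-enzyme ratio [I]/[E] of 200, giving the second-order constant k_obs/[I].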

[3] = target: T2, Neutrophil elastase (Homo sapiens) (UniProt P08246); assay: (§1) Second-order rate constant for the inhibition of human leukocyte elastase
T2 sequence (whole entry): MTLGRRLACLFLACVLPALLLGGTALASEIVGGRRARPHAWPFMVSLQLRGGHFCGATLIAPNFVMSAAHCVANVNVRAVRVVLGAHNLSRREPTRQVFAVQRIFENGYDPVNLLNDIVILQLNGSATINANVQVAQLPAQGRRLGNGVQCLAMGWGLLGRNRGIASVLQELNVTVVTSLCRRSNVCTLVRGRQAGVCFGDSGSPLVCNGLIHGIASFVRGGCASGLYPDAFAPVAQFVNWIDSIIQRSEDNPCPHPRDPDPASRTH
Method in brief: (§2)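 Pre-incubation (Kitz–Wilson) kinetics at 25 °C. Enzyme and inhibitor were incubated, and aliquots were withdrawn at several time intervals into a cuvette holding substrate in HEPES buffer. After 30 s, the absorbance change was followed for 60 s.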

[4] = target: T2, Neutrophil elastase (Homo sapiens); assay: Second-order rate constant for the inhibition of human leukocyte elastase;NI=no inhibition; method in brief: as §2
[5] = target: T3, Neutrophil elastase (Homo sapiens, UniProt P08246); assay: as §1; method in brief: as §2
T3 sequence (P08246 whole entry): T2 sequence (whole entry)

[6] = target: T2, Neutrophil elastase (Homo sapiens); assay: Second-order rate constant for the inhibition of HLE (human leukocyte elastase); method in brief: as §2

SMILES	half-life [1]	k obs / 1 [2]	second-order inhibition rate constant [3]	also measured
CCC1(CC)C(=O)N(COC(=O)c2ccccc2)C1Sc1nc2ccccc2o1 (centres undefined)	13.2 days	inactive	52.8 M⁻¹ s⁻¹	–
O=C1CCN1CO	–	–	–	k obs / 1 [4]: inactive
CO[C@H]1C(=O)N2C(C(=O)O)=C(CF)CS(=O)(=O)C12 (some centres undefined)	0.792 days	–	–	IC50 [5]: 110 µM
CCC1(CC)C(=O)N(CO)C1S(=O)(=O)c1ccccc1 (centres undefined)	–	–	–	k obs / 1 [4]: inactive
CCC1(CC)C(=O)N(COC(=O)c2ccccc2)C1Sc1ccccc1 (centres undefined)	–	–	2.2 M⁻¹ s⁻¹	–
CCC1(CC)C(=O)N(COC(=O)Nc2ccc(C)cc2)C1S(=O)(=O)c1ccccc1 (centres undefined)	–	inactive	60.9 M⁻¹ s⁻¹	–
O=C(OCN1C(=O)CC1Sc1ccccc1)c1ccccc1 (centres undefined)	–	–	–	k obs / 1 [4]: inactive
O=C(OCN1C(=O)CC1Sc1nc2ccccc2o1)c1ccccc1 (centres undefined)	–	inactive	43.2 M⁻¹ s⁻¹	–
CCC1(CC)C(=O)N(COC(=O)Nc2ccccc2)C1S(=O)(=O)c1ccccc1 (centres undefined)	–	inactive	41.9 M⁻¹ s⁻¹	–
CCC1(CC)C(=O)N(COC(=O)c2ccccc2)C1S(=O)(=O)c1ccccc1 (centres undefined)	125 days	inactive	67.5 M⁻¹ s⁻¹	–
O=C(OCN1C(=O)CC1S(=O)(=O)c1ccccc1)c1ccccc1 (centres undefined)	40.8 days	inactive	18.7 M⁻¹ s⁻¹	–

Continued, in another order:

half-life [1]	k obs / 1 [2]	second-order inhibition rate constant [3]	SMILES	also measured
–	–	32.3 M⁻¹ s⁻¹	CCC1(CC)C(=O)N(COC(=O)NS(=O)(=O)c2ccc(C)cc2)C1S(=O)(=O)c1ccccc1 (centres undefined)	–
0.0542 days	inactive	–	O=C(OCN1CCC1=O)c1ccccc1	k obs / 1 [6]: 35.5 M⁻¹ s⁻¹
> 208 days	inactive	100 M⁻¹ s⁻¹	CCC1(CC)C(=O)N(COC(=O)Nc2ccc(OC)cc2)C1S(=O)(=O)c1ccccc1 (centres undefined)	–
–	–	19000 M⁻¹ s⁻¹	CO[C@H]1C(=O)N2C(C(=O)O)=C(COC(C)=O)CS(=O)(=O)C12 (some centres undefined)	–
